A short description of series [1]: Binding affinity to synthetic c-MYC G-quadruplex DNA assessed as change in melting temperature at 4 mol equiv in presence of 20 mM KCl buffer by circular dichroism spectroscopic analysis.
Series [2] can be described thus: Effect on preformed synthetic c-MYC parallel G-quadruplex DNA topology in tris buffer after 10 mins by circular dichroism titration method. (In general: Circular dichroism is widely used to follow secondary structure.)
Series [3] in a line: Effect on synthetic self-complementary DNA 12-mer duplex topology at 4 mol equiv in presence of K+ ions by circular dichroism spectroscopic analysis. In short, it runs like this: (§1)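 CD spectra at 20 °C, 230-360 nm, 3 scans averaged, baseline subtracted; 10 µM G4 or 15 µM duplex in potassium- or lithium-phosphate pH 7.0 buffers with 100 mM KCl (c-kit2, c-myc: 5 mM potassium phosphate, 20 mM KCl); ligand 4 molar equiv added to folded DNA from 6 mM DMSO stock.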

A short description of series [4]: Binding affinity to synthetic c-KIT1 G-quadruplex DNA assessed as change in melting temperature at 4 mol equiv in presence of 100 mM KCl buffer by circular dichroism spectroscopic analysis. In short, it runs like this: (§2)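 CD melting, 20-100 °C at 1 °C/min, signal at 264 (parallel), 290 (antiparallel) or 280 nm (duplex). G4 DNA 10 µM or duplex 15 µM, folded by heating at 90 °C 5 min and slow cooling, in 10 mM potassium phosphate (c-kit1, Tel23, Tel26) or lithium phosphate (Tel23-p, ds12) pH 7.0 with 100 mM KCl. Ligand 4 equiv; Tm by curve fit, ΔTm vs DNA alone; duplicate average.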

The nature of series [5]: Binding affinity to 5'-FAM/3'-TAMRA labeled c-KIT2 G-quadruplex DNA (unknown origin) assessed as change in melting temperature at 4:1 ligand:DNA ratio in presence of 20 mM KCl buffer by FRET assay. Summed up:
(§3)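 FRET melting of FAM/TAMRA-labelled G4 oligos (400 nM, annealed 85 °C 10 min) with ligand at 4 equiv, same buffers as CD (20 mM KCl for c-kit2 and c-myc; 100 mM KCl for telomeric parallel form, annealed at high concentration). Excitation 450-495 nm, emission 515-545 nm, read every 0.5 °C over 30-100 °C; ΔTm by curve fit; duplicate runs averaged.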

A short description of series [6]: Binding affinity to 5'-FAM/3'-TAMRA labeled c-MYC G-quadruplex DNA (unknown origin) assessed as change in melting temperature at 4:1 ligand:DNA ratio in presence of 20 mM KCl buffer by FRET assay. In short, it runs like this:
as §3

The test system of another series is U2OS. The experiment in a line: Cytotoxicity against human U2OS cells assessed as cell death after 24 hrs by FACS analysis. In kind it is cell-based. (In general: A flow cytometer gives signals particle by particle.)
Series [7] can be described thus: Binding affinity to synthetic c-MYC G-quadruplex DNA assessed as increase in thermal stability at 1:1 to 2:1 ligand:DNA ratio in presence of 20 mM KCl buffer by circular dichroism spectroscopic analysis. In short, it runs like this: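 CD melting in 5 mM potassium phosphate, 20 mM KCl, 10 µM folded G4, heated 20-100 °C at 1 °C/min; ligand:DNA ratios 1:1, 2:1 and 4:1 compared; Tm from curve fit.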

Series [8] in a line: Cytotoxicity against human HCT116 cells assessed as cell killing after 1 hr by MTT assay. In kind it is functional, cell-based. The following applies: HCT-116, 1 h. In short, it runs like this:
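U2OS and HCT116 in DMEM with 10% FBS, 1% L-glutamine, seeded at 40000 cells/ml; 24 h later exposed for 1 h or 24 h, then drug-free medium 1-2 days. MTT 1 h at 37 °C, DMSO solubilisation, absorbance 595 nm. IC50 by linear regression; two independent experiments in triplicate, mean ± SE.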

Series [9] in a line: Binding affinity to synthetic telomere 23 G-quadruplex DNA assessed as change in melting temperature at 4 mol equiv in presence of 100 mM KCl buffer by circular dichroism spectroscopic analysis. In short, it runs like this: as §2
The nature of series [10]: Effect on synthetic telomere 23 G-quadruplex DNA topology at 4 mol equiv by circular dichroism spectroscopic analysis. Summed up:
as §1

Series [11] can be described thus: Effect on synthetic c-KIT2 G-quadruplex DNA topology at 4 mol equiv by circular dichroism spectroscopic analysis. In short, it runs like this: as §1
A short description of series [12]: Effect on synthetic telomere 26 G-quadruplex DNA topology at 4 mol equiv by circular dichroism spectroscopic analysis. Summed up: as §1

Calls of active or inactive are those of the source. The rule behind the calls is not given here.

Consider `Br.O=Cc1c(-c2ccccc2)nc2n1ccc1nc(-c3ccccc3)c(/C=N/NC3=NCCN3)n12`, for which the thermal shift (ΔTm) is > 20 °C in [1]; 2.7 °C in [4]; 15 °C in series [5]; > 20 °C in [6]; -2.4 °C in series [9]. In addition, the result in series [2], in series [3], in series [10], in [11] and in series [12] was inactive. In the series with U2OS, the Activity result is given as “Non-toxic”. Moreover, in series [7], the outcome was Active. Also, in [8], the half-maximal inhibitory concentration (IC50) came to 4.18 µM.

As a reminder, the ΔTm is the change in melting temperature against a reference sample. A word on the IC50: it is the midpoint of a concentration-inhibition curve.

The values are drawn from ChEMBL document CHEMBL3826876, “Toward the Development of Specific G-Quadruplex Binders: Synthesis, Biophysical, and Biological Studies of New Hydrazone Derivatives” (J Med Chem, 2016).
